According to ChEMBL document CHEMBL4130635, “2,4-Diaminoquinazolines as Dual Toll-like Receptor (TLR) 7/8 Modulators for the Treatment of Hepatitis B Virus” (J Med Chem, 2018):
Active and inactive are the calls of the source. No cut-off for these calls is given here.

What was measured:
[1] = AUC (0 to last) in C57BL/6J mouse liver at 10 mg/kg, po by LC-MS analysis; format: ADME, organism-based; conditions: in vivo
Method in brief: (§1)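 Healthy C57BL/6 mice were dosed once by mouth at 0.3, 1, 3, 10 or 30 mg/kg in 20% HP-β-CD, in groups of 15 per dose. Three mice per group were sacrificed at 0.5, 1, 2, 4 or 7 h, and plasma and liver compound levels were measured by LC–MS. Values were rounded to whole numbers.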

Cynomolgus monkey [2] = experiment: Proinflammatory activity in cynomolgus monkey plasma assessed as IL-8 levels at 30 mg/kg, po after 24 hrs by Luminex assay (reference value: 430 pg/ml); format: functional, Macaca fascicularis
Cynomolgus monkey [3] = experiment: Upregulation of Tlr7 expression in cynomolgus monkey plasma at 1 mg/kg, po after 24 hrs by Fluidigm RT-qPCR analysis (reference value: 1.8); format: functional, Macaca fascicularis
[4] = molecular target: T1, TLR7 and TLR8 (Homo sapiens) (UniProt Q9NYK1+Q9NR97); experiment: Agonist activity at TLR7/8 in human PBMCs co-cultured with primary human hepatocytes infected with HBV genotype C for 12 days assessed as increase in CXCL10 levels up to 5 uM measured after 42 days
Cynomolgus monkey [5] = experiment: Induction of ISG response in cynomolgus monkey plasma assessed as upregulation of Isg15 mRNA expression at 1 mg/kg, po after 24 hrs by Fluidigm RT-qPCR analysis (reference value: 1); format: functional, Macaca fascicularis
Method in brief: (§2)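 Cynomolgus monkeys, single oral doses of 1, 3, 9 and 30 mg/kg with a planned 2-week wash-out between doses. Systemic ISG (ISG15, Mx1, OAS1) mRNA was measured by Fluidigm RT-qPCR at 1, 2, 4, 8 and 24 h postdose.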

[6] = Cmax in cynomolgus monkey plasma at 3 mg/kg, po by LC-MS analysis; format: ADME, organism-based, Macaca fascicularis; parameters: dose 3 mg/kg, route oral
Method in brief: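 Healthy cynomolgus monkeys received oral doses of 1, 3, 9 and 30 mg/kg, with a 2-week wash-out between doses. Systemic compound concentrations by LC−MS at 0.25, 0.5, 1, 2, 4, 8 and 24 h postdose.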

Liver [7] = experiment: Upregulation of IP-10 mRNA expression levels in C57BL/6J mouse liver at 1 mg/kg, po by RT-qPCR analysis (reference value: 1); format: functional
Liver [8] = experiment: Effect on cytokine profile in C57BL/6J mouse liver assessed as IL-12p70 levels at 1 mg/kg, po by multiplex assay (reference value: 5 pg/g); format: functional, organism-based
Method in brief: (§3)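 Single oral gavage in 20% HP-β-CD to healthy C57BL/6 mice, groups of 15 at 0.3, 1, 3, 10 or 30 mg/kg. Three mice per group sacrificed at 0.5, 1, 2, 4 or 7 h. Plasma and liver cytokines by multiplex, maximum level reported, rounded to nearest multiple of 5.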

Plasma [9] = experiment: Anti-inflammatory activity in C57BL/6J mouse plasma assessed as IL-10 levels at 30 mg/kg, po by multiplex assay (reference value: 120 pg/ml); format: functional; method in brief: as §3
Plasma [10] = experiment: Effect on cytokine profile in C57BL/6J mouse plasma assessed as IFNgamma levels at 0.3 mg/kg, po by multiplex assay; format: functional, organism-based; method in brief: as §3
Cynomolgus monkey [11] = experiment: Induction of ISG response in cynomolgus monkey plasma assessed as upregulation of Isg15 mRNA expression at 3 mg/kg, po after 24 hrs by Fluidigm RT-qPCR analysis (reference value: 1); format: functional, Macaca fascicularis; method in brief: as §2
Cynomolgus monkey [12] = experiment: Proinflammatory activity in cynomolgus monkey plasma assessed as TNFalpha levels at 30 mg/kg, po after 24 hrs by Luminex assay (reference value: 285 pg/ml); format: functional, Macaca fascicularis
Cynomolgus monkey [13] = experiment: Toxicity in cynomolgus monkey assessed as clinical observation changes up to 30 mg/kg, po; format: organism-based, Macaca fascicularis; conditions: in vivo
[14] = AUC (0 to last) in C57BL/6J mouse liver at 30 mg/kg, po by LC-MS analysis; format: ADME, organism-based; conditions: in vivo; method in brief: as §1
[15] = Intrinsic clearance in dog liver microsomes assessed per mg protein at 1 uM up to 60 mins; format: ADME, Canis lupus familiaris, microsome; conditions: read-out: CLH
[16] = molecular target: T1, TLR7 and TLR8 (Homo sapiens); experiment: Agonist activity at TLR7/8 in human PBMCs co-cultured with primary human hepatocytes infected with HBV genotype C for 12 days assessed as increase in IL-1Ra levels up to 5 uM measured after 42 days
Plasma [17] = experiment: Proinflammatory activity in C57BL/6J mouse plasma assessed as IL-6 levels at 10 mg/kg, po by multiplex assay (reference value: 505 pg/ml); format: functional
Plasma [18] = experiment: Anti-inflammatory activity in C57BL/6J mouse plasma assessed as IL-10 levels at 0.3 mg/kg, po by multiplex assay (reference value: 120 pg/ml); format: functional; method in brief: as §3
Cynomolgus monkey [19] = experiment: Anti-inflammatory activity in cynomolgus monkey plasma assessed as IL-10 levels at 1 mg/kg, po after 24 hrs by Luminex assay (reference value: 195 pg/ml); format: functional, Macaca fascicularis
[20] = molecular target: T1, TLR7 and TLR8 (Homo sapiens); experiment: Agonist activity at TLR7/8 in human PBMCs co-cultured with primary human hepatocytes infected with HBV genotype C for 12 days assessed as increase in GROalpha levels up to 5 uM measured after 42 days
[21] = Metabolic stability in mouse liver microsomes assessed as compound metabolized at 1 uM after 15 mins; format: ADME, microsome; conditions: read-out: Drug metabolism
Method in brief: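 Mouse (M) or human (H) liver microsomes incubated with compound at 1 μM; percent metabolized after 15 min.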

Plasma [22] = experiment: Effect on cytokine profile in C57BL/6J mouse plasma assessed as IL-12p70 levels at 30 mg/kg, po by multiplex assay (reference value: 560 pg/ml); format: functional; method in brief: as §3
Cynomolgus monkey [23] = experiment: Induction of G-CSF in cynomolgus monkey plasma at 30 mg/kg, po after 24 hrs by Luminex assay (reference value: 85 pg/ml); format: functional, Macaca fascicularis
Method in brief: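 Healthy cynomolgus monkeys given single oral doses of 1, 3, 9 and 30 mg/kg, with a 2-week wash-out planned between doses. Systemic cytokine levels in plasma were sampled at 0.5, 1, 2, 4, 9 and 24 h postdose.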

Cynomolgus monkey [24] = experiment: Toxicity in cynomolgus monkey assessed as change in body weight up to 30 mg/kg, po; format: organism-based, Macaca fascicularis; conditions: in vivo
Liver [25] = experiment: Anti-inflammatory activity in C57BL/6J mouse liver assessed as IL-10 levels at 10 mg/kg, po by multiplex assay (reference value: 2 pg/g); format: functional; method in brief: as §3
Liver [26] = experiment: Induction of IFNalpha levels in C57BL/6J mouse liver at 30 mg/kg, po by ELISA (reference value: 30 pg/g); format: functional
Plasma [27] = experiment: Effect on cytokine profile in C57BL/6J mouse plasma assessed as IL-12p70 levels at 1 mg/kg, po by multiplex assay (reference value: 560 pg/ml); format: functional; method in brief: as §3
Plasma [28] = experiment: Upregulation of IP-10 mRNA expression levels in C57BL/6J mouse plasma at 3 mg/kg, po by RT-qPCR analysis (reference value: 1); format: functional
Cynomolgus monkey [29] = experiment: Induction of ISG response in cynomolgus monkey plasma assessed as upregulation of Oas1b mRNA expression at 3 mg/kg, po after 24 hrs by Fluidigm RT-qPCR analysis (reference value: 1); format: functional, Macaca fascicularis; method in brief: as §2
[30] = Inhibition of CYP450 (unknown origin); format: ADME; conditions: human
Liver [31] = experiment: Effect on cytokine profile in C57BL/6J mouse liver assessed as IL-12p70 levels at 10 mg/kg, po by multiplex assay (reference value: 5 pg/g); format: functional; method in brief: as §3

SMILES: CCC[C@@H](CCO)Nc1nc(N)nc2c(F)cccc12
- AUClast [1]: 2315 ng·h/g
- Activity (Cynomolgus monkey [2]): 1840 pg/mL
- fold change (FC) (Cynomolgus monkey [3]): 4.8
- Activity [4]: Active
- fold change (FC) (Cynomolgus monkey [5]): 145
- Cmax [6]: 142 ng/mL
- fold change (FC) (Liver [7]): 775
- Activity (Liver [8]): Below limit of detection
- Activity (Plasma [9]): 5170 pg/mL
- Activity (Plasma [10]): Below limit of detection
- fold change (FC) (Cynomolgus monkey [11]): 145
- Activity (Cynomolgus monkey [12]): 2990 pg/mL
- Activity (Cynomolgus monkey [13]): Non-Toxic
- AUClast [14]: 7160 ng·h/g
- microsomal CLint at 1 µM [15]: 21 µL/min/mg
- Activity [16]: Active
- Activity (Plasma [17]): >10000 pg/mL
- Activity (Plasma [18]): 345 pg/mL
- Activity (Cynomolgus monkey [19]): 1275 pg/mL
- Activity [20]: Active
- metabolised at 0.25 h, 1 µM [21]: 93%
- Activity (Plasma [22]): 820 pg/mL
- Activity (Cynomolgus monkey [23]): 1135 pg/mL
- Activity (Cynomolgus monkey [24]): Non-Toxic
- Activity (Liver [25]): 2265 pg/g
- Activity (Liver [26]): 955 pg/g
- Activity (Plasma [27]): 380 pg/mL
- fold change (FC) (Plasma [28]): 2485
- fold change (FC) (Cynomolgus monkey [29]): 265
- inhibition (INH) [30]: Not Active
- Activity (Liver [31]): 790 pg/g
